Assay results pooled from the literature.
SIRT6: NAD-dependent protein deacylase sirtuin-6 (SIRT6, Homo sapiens, UniProt Q8N6T7)
HTR7: 5-hydroxytryptamine receptor 7 (HTR7, Homo sapiens, UniProt P34969)

CSSc1ccccc1C(=O)O
inhibition (Cathepsin B (CTSB, Homo sapiens, UniProt P07858); enzyme activity; inhibitor; fluorescence; 20 µM): 100%

NC(=O)c1ccc(C(=O)NOCc2ccc(Sc3cc(Cl)cc(Cl)c3)c(C(F)(F)F)c2)cc1
inhibition (SIRT6; enzyme activity; inhibitor; fluorescence; 100 µM): 100%

O=C(Nc1ccc(S(=O)(=O)N2CCC(Cl)CC2)cc1)c1ccc([N+](=O)[O-])o1
inhibition (Voltage-dependent L-type calcium channel subunit alpha-1C (Cacna1c, Rattus norvegicus, UniProt P22002); ligand displacement; radioligand; 10 µM): 24%

N=c1n(CCN2CCCCC2)c2ccccc2n1CC(O)c1cccc(Br)c1 (stereo not shown)
inhibition (Sodium channel protein type 5 subunit alpha (SCN5A, Homo sapiens, UniProt Q14524); ion current; inhibitor; patch clamp; CHO; 10 µM): 66%

O=[N+]([O-])c1ccc(N2CCCN(CCC(O)c3csc4ccc(F)cc34)CC2)c(C(F)(F)F)c1 (stereo not shown)
inhibition (Plasmepsin II (Plasmodium falciparum, UniProt P46925); enzyme activity; inhibitor; 5 µM): 8%

O=C(c1ccc(Cl)cc1)N(Cc1ccccc1)C1CCCCC1
inhibition (HTR7; ligand displacement; radioligand; 10 µM): 19.2%

CC/C(=N\NC(=O)NCc1cccc(O)c1)c1ccc(O)c(C)c1O
inhibition (ALK tyrosine kinase receptor (ALK, Homo sapiens, UniProt Q9UM73, L1196M); enzyme activity; inhibitor; 0.1 µM): 3%

NC(=O)c1ccc(C(=O)NOCc2ccccc2Br)cc1
inhibition (SIRT6; enzyme activity; inhibitor; fluorescence; 100 µM): 79.7%

C/C(=C\C(=O)OCCCCCCCCC(=O)O)C[C@@H]1OC[C@H](C[C@@H]2O[C@H]2[C@@H](C)[C@H](C)O)[C@@H](O)[C@H]1O
inhibition (C-C chemokine receptor type 5 (CCR5, Homo sapiens, UniProt P51681); calcium signal; antagonist; U87/CD4/CCR5; 20 µM): 76%

Cc1cccc(CONC(=O)c2ccc(C(N)=O)cc2)c1
inhibition (SIRT6; enzyme activity; inhibitor; fluorescence; 100 µM): 84%

Ic1cccc2cnccc12
inhibition (Poly [ADP-ribose] polymerase 2 (PARP2, Homo sapiens, UniProt Q9UGN5); enzyme activity; inhibitor; 10 µM): 40%

CCCCCCOc1c(OC)cc2c3c1-c1cc4c(cc1CC3N(C)CC2c1ccccc1)OCO4 (stereo not shown)
inhibition (HTR7; ligand displacement; radioligand; 10 µM): -14.6%

COc1ccc(CONC(=O)c2ccc(C(N)=O)cc2)cc1
inhibition (SIRT6; enzyme activity; inhibitor; fluorescence; 100 µM): 78.2%

CCCNc1nc2ccccc2n1Cc1ccc(Cl)cc1
inhibition (5-hydroxytryptamine receptor 6 (HTR6, Homo sapiens, UniProt P50406); ligand displacement; 10 µM): 36.6%

NC(=S)c1ccc(C(=O)NOCc2ccc(C(F)(F)F)cc2)cc1
inhibition (SIRT6; enzyme activity; inhibitor; fluorescence; 100 µM): 89.2%

CN(C)C1CCN(CC#Cc2nn(C3CCCC3)c3nc(NCc4ccccc4)ncc23)C1 (stereo not shown)
inhibition (Mitogen-activated protein kinase 13 (MAPK13, Homo sapiens, UniProt O15264); enzyme activity; inhibitor; FRET; 0.1 µM): 1%

NC(=O)c1ccc(C(=O)NOCc2ccc(Sc3cccc(F)c3)c(C(F)(F)F)c2)cc1
inhibition (SIRT6; enzyme activity; inhibitor; fluorescence; 100 µM): 97.6%

C1=CSC(=C2SC=CS2)S1
inhibition (Ubiquitin carboxyl-terminal hydrolase 14 (USP14, Homo sapiens, UniProt P54578); enzyme activity; inhibitor; 17 µM): 54%

CCN(Cc1ccccc1C(F)(F)F)C(=O)C1CCN(S(=O)(=O)c2ccc3[nH]ncc3c2)CC1
inhibition (Alpha-1A adrenergic receptor (Adra1a, Rattus norvegicus, UniProt P43140); ligand displacement; radioligand; 10 µM): 12%
